From ChEMBL document CHEMBL1157137, “Design, synthesis and biological evaluation of piperazine analogues as CB1 cannabinoid receptor ligands” (Bioorg Med Chem, 2008)

Assays:
Cannabinoid receptor 1 [1] = target: Cannabinoid receptor 1 (Rattus norvegicus, UniProt P20272); assay: Displacement of [3H]CP-55940 from CB1 receptor in Sprague-Dawley rat cerebella membrane
How it was run: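 Male Sprague–Dawley rat (200–300 g) cerebellar membranes incubated with 3 nM [3H]CP55,940 and varied ligand concentrations in TME buffer with 0.5% fatty-acid-free BSA, 1 h at 30 °C. Filtered over PEI-soaked GF/B filters, washed five times with ice-cold buffer containing 0.1% BSA, then counted by liquid scintillation. IC50 from single determinations.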

Cannabinoid receptor 2 = Cannabinoid receptor 2 (Homo sapiens, UniProt P34972); assay: Displacement of [3H]WIN-55212-2 from human CB2 receptor expressed in CHOK1 cells; assay type: cell-based, CHO-K1
How it was run: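 Membranes were from CHO K-1 cells transfected with human CB2. They were incubated with 3 nM [3H]WIN55,212-2 and varied ligand concentrations in TME/0.5% fatty-acid-free BSA, 1 h at 30 °C. Bound ligand was separated on 0.1% PEI-soaked GF/B filters, washed five times with ice-cold 0.1% BSA buffer, and counted by scintillation. IC50 from single determinations.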

Cannabinoid receptor 1 [2] = target: Cannabinoid receptor 1 (Homo sapiens, UniProt P21554); assay: Antagonist activity at human CB1 receptor expressed in CHOK1 cells by luciferase assay; assay type: functional, cell-based, CHO-K1
Cannabinoid receptor 1 (Homo sapiens, UniProt P21554), sequence (P21554 whole entry): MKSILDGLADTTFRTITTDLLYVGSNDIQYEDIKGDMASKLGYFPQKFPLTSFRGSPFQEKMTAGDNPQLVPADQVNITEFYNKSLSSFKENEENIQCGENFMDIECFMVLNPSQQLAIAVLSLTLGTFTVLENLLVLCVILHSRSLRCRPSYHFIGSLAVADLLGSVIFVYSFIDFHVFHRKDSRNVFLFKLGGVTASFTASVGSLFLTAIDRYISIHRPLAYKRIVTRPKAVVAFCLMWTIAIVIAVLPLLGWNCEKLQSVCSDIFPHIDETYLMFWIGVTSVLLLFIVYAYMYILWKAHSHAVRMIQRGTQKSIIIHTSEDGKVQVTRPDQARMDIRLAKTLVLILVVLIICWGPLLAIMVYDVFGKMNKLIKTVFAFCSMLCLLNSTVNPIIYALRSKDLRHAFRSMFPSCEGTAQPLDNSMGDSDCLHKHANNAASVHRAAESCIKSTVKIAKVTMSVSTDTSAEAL

Cannabinoid receptor 1 (Rattus norvegicus, UniProt P20272), sequence (P20272 whole entry): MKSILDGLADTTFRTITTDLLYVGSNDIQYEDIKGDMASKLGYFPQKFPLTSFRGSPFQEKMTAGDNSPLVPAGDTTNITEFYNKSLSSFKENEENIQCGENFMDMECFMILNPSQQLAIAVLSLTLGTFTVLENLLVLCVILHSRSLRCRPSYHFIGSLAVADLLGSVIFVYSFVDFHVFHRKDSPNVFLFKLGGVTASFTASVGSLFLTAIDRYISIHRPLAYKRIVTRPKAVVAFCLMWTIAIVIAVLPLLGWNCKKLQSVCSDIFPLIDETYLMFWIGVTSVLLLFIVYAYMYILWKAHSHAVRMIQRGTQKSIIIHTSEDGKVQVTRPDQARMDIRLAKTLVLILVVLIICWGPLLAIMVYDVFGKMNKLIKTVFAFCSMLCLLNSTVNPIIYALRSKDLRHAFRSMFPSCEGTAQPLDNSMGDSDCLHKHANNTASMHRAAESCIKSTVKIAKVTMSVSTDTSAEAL
Cannabinoid receptor 2, sequence (P34972 whole entry): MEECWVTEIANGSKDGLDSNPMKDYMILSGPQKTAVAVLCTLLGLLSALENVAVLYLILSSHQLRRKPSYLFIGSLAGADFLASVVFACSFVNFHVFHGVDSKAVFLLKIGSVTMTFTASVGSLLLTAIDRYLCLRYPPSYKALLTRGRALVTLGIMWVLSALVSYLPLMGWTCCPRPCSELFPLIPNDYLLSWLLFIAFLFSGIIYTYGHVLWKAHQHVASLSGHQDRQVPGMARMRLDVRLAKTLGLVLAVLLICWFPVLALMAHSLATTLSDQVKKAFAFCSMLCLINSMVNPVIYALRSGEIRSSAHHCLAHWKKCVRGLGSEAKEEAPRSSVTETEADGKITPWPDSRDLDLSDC

| Structure (SMILES) | IC50 (Cannabinoid receptor 1 [1]) [nM] | IC50 (Cannabinoid receptor 2) [nM] | IC50 (Cannabinoid receptor 1 [2]) [nM] |
| --- | --- | --- | --- |
| O=C(NCC1CCCCC1)N1CCN(C(c2ccc(Cl)cc2)c2cccc(Cl)c2Cl)CC1 (stereo not drawn) | 2000 |  |  |
| O=C(NC1CCCCC1)N1CCN(C(c2ccc(Cl)cc2)c2ccc(Cl)cc2Cl)CC1 (stereo not drawn) | 104 | > 10000 | 367 |
| O=C(NC1CCCCC1)N1CCN(C(c2ccc(Cl)cc2)c2cccc(Cl)c2Cl)CC1 (stereo not drawn) | 186 | > 10000 | 441 |
| O=C(NC1CCCCCC1)N1CCN(C(c2ccc(Cl)cc2)c2cccc(Cl)c2Cl)CC1 (stereo not drawn) | 158 | > 10000 | 424 |
| CC(C)(C)NC(=O)N1CCN(C(c2ccc(Cl)cc2)c2cccc(Cl)c2Cl)CC1 (stereo not drawn) | 783 | > 10000 | 316 |
| O=C(NCC1CCCCC1)N1CCN(C(c2ccc(Br)cc2)c2ccccc2Cl)CC1 (stereo not drawn) | 127 | > 10000 | 146 |
| O=C(NCC1CCCCC1)N1CCN(C(c2ccc(Cl)cc2)c2ccccc2Cl)CC1 (stereo not drawn) | 189 | > 10000 | 273 |
| O=C(NC1CCCCC1)C(=O)N1CCN(C(c2ccc(Cl)cc2)c2ccccc2Cl)CC1 (stereo not drawn) | 226 |  |  |
| Cc1ccccc1C(c1ccc(Cl)cc1)N1CCN(C(=O)NC2CCCCCC2)CC1 (stereo not drawn) | 151 | > 10000 | 163 |
| Cc1ccccc1C(c1ccc(Cl)cc1)N1CCN(C(=O)NC2CCCCC2)CC1 (stereo not drawn) | 248 | > 10000 | 195 |
| O=C(NCC1CCCCC1)N1CCN(C(c2ccc(Cl)cc2)c2ccc(Cl)cc2Cl)CC1 (stereo not drawn) | 262 | > 10000 | 1040 |
| O=C(NC1CCCCC1)N1CCN(C(c2ccc(Cl)cc2)c2ccc(Cl)cc2)CC1 | 914 |  |  |
| O=C(NC1CCCCCC1)C(=O)N1CCN(C(c2ccc(Cl)cc2)c2ccccc2Cl)CC1 (stereo not drawn) | 229 |  |  |
| CCCCCC(=O)N1CCN(C(c2ccc(Cl)cc2)c2ccc(Cl)cc2Cl)CC1 (stereo not drawn) | 257 |  |  |
| O=C(NC1CCCCCC1)N1CCN(C(c2ccc(Cl)cc2)c2ccccc2Cl)CC1 (stereo not drawn) | 66.5 | > 10000 | 226 |
| CC(C)(C)NC(=O)N1CCN(C(c2ccc(Cl)cc2)c2ccccc2Cl)CC1 (stereo not drawn) | 122 | 4820 | 443 |

| Structure (SMILES) | IC50 (Cannabinoid receptor 1 [1]) [nM] | IC50 (Cannabinoid receptor 2) [nM] | IC50 (Cannabinoid receptor 1 [2]) [nM] |
| --- | --- | --- | --- |
| O=C(C1CCC1)N1CCN(C(c2ccc(Cl)cc2)c2ccc(Cl)cc2)CC1 | 1070 |  |  |
| O=C(NC1CCCCC1)N1CCN(C(c2ccc(Cl)cc2)c2ccccc2Cl)CC1 (stereo not drawn) | 72.8 | > 10000 | 128 |
| CC(C)(C)NC(=O)N1CCN(C(c2ccc(Br)cc2)c2ccccc2Cl)CC1 (stereo not drawn) | 237 | 4950 | 286 |
| Cc1ccccc1C(c1ccc(Cl)cc1)N1CCN(C(=O)NC(C)(C)C)CC1 (stereo not drawn) | 680 | > 10000 | 334 |
| O=C(NC1CCCCCC1)N1CCN(C(c2ccc(Br)cc2)c2ccccc2Cl)CC1 (stereo not drawn) | 82.3 | > 10000 | 49.4 |
| CC(C)(C)NC(=O)N1CCN(C(c2ccc(Cl)cc2)c2ccccc2C(F)(F)F)CC1 (stereo not drawn) | 2050 |  |  |
| O=C(NC1CCCCC1)N1CCN(C(c2ccc(Br)cc2)c2ccccc2Cl)CC1 (stereo not drawn) | 103 | > 10000 | 62.8 |
| O=C(NC1CCCCC1)N1CCN(C(c2ccc(Cl)cc2)c2ccccc2C(F)(F)F)CC1 (stereo not drawn) | 163 | > 10000 | 186 |
| O=C(NCC1CCCCC1)N1CCN(C(c2ccc(Cl)cc2)c2ccccc2C(F)(F)F)CC1 (stereo not drawn) | 526 | > 10000 | 798 |
| O=C(NC1CCCCCC1)N1CCN(C(c2ccc(Cl)cc2)c2ccccc2C(F)(F)F)CC1 (stereo not drawn) | 141 | > 10000 | 204 |
| O=C(C1CCCCC1)N1CCN(C(c2ccc(Cl)cc2)c2ccc(Cl)cc2)CC1 | 1390 |  |  |
| CCCCCC(=O)N1CCN(C(c2ccc(Cl)cc2)c2ccc(Cl)cc2)CC1 | 1150 |  |  |
| Cc1ccccc1C(c1ccc(Cl)cc1)N1CCN(C(=O)NCC2CCCCC2)CC1 (stereo not drawn) | 291 | > 10000 | 340 |
| CC(C)(C)NC(=O)N1CCN(C(c2ccc(Cl)cc2)c2ccc(Cl)cc2Cl)CC1 (stereo not drawn) | 2000 |  |  |
| O=C(NC1CCCCCC1)N1CCN(C(c2ccc(Cl)cc2)c2ccc(Cl)cc2Cl)CC1 (stereo not drawn) | 89.2 | > 10000 | 729 |
